Experimental data published in ChEMBL document CHEMBL1124779, “Synthesis and antitumor activity of 1-[[(dialkylamino)alkyl]amino]-4-methyl-5H-pyrido[4,3-b]benzo[e]- and -benzo[g])indoles. A new class of antineoplastic agents” (1990).
≈ marks a conversion by molar mass, not a printed value. Where “and” joins values, the source holds several entries; their conditions need not be identical. Identical values can stand only once.

What was measured:
[1] = Cytotoxicity in the multiple tumor disk diffusion soft agar assay at the dose of 15 ug/disk against solid tumor C38.; assay type: functional, Mus musculus
Procedure, shortened: (§1)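 Soft agar disk diffusion: bottom layer 0.8% noble agar, top layer 0.47% noble agar, both in 1:1 CMRL-Fischer medium with 11% horse serum. Top layer seeded with 5×10^3 L1210 cells or 10^6 solid tumor cells (C38, PO3). Drug applied on a dried 6-mm filter-paper disk. Incubation 7-11 days. Inhibition zone measured by inverted microscope, in units (1 unit = 30 μm).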

P388 [2] = test: In vivo T/C (survival time treated/survival time control x 100) was determined against P388 leukemia cells at 40 mg/Kg; assay type: functional, Mus musculus
Procedure, shortened: (§2)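 B6D2 F1 mice, at least five per group, were inoculated ip on day 0 with 10^6 viable P388 cells (25 mL/kg). Compounds were dissolved in distilled water and given ip (25 mL/kg) daily on days 1–4. Mortality was checked daily, with necropsy of dead animals. T/C×100 was median survival, treated versus control. Survivors beyond 50 days counted as cured and were excluded from the median.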

P388 [3] = test: In vitro cytotoxicity was determined against P388 leukemia cells; assay type: functional; conditions: Mus musculus, read-out: ID50 (the source's name)
Procedure, shortened: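 P388 cells in exponential growth, RPMI 1640 with 2 mM glutamine, 10 μM 2-mercaptoethanol and 10% FCS, 5% CO2, 37 °C. Cells at 10^5 cells/mL. Drugs in distilled water added on day 0. Cells counted by Coulter counter after 96 h. ID50 (μg/mL, 50% inhibition of proliferation) estimated by regression of concentration/response data.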

L1210 [4] = test: Tested for cytotoxicity in the multiple tumor disk diffusion soft agar assay at the dose of 15 ug/disk against leukemia L1210; range is 450-600; assay type: functional, Mus musculus; procedure, shortened: as §1
P388 [5] = test: In vivo T/C (survival time treated/survival time control x 100) was determined against P388 leukemia cells at 20 mg/Kg; assay type: functional, Mus musculus; procedure, shortened: as §2
[6] = Tested for cytotoxicity in the multiple tumor disk diffusion soft agar assay at the dose of 15 ug/disk against solid tumor C38; U = 32 uM; assay type: functional, Mus musculus; procedure, shortened: as §1
L1210 [7] = test: Tested for cytotoxicity in the multiple tumor disk diffusion soft agar assay at the dose of 15 ug/disk against leukemia L1210; U = 32 uM; assay type: functional, Mus musculus; procedure, shortened: as §1
L1210 [8] = test: Tested for cytotoxicity in the multiple tumor disk diffusion soft agar assay at the dose of 15 ug/disk against leukemia L1210; assay type: functional, Mus musculus; procedure, shortened: as §1
L1210 [9] = test: Cytotoxicity in the multiple tumor disk diffusion soft agar assay at the dose of 15 ug/disk against leukemia L1210; assay type: functional, Mus musculus; procedure, shortened: as §1
[10] = Cytotoxicity in the multiple tumor disk diffusion soft agar assay at the dose of 15 ug/disk against solid tumor PO3; assay type: functional, Mus musculus; procedure, shortened: as §1
[11] = Tested for cytotoxicity in the multiple tumor disk diffusion soft agar assay at the dose of 15 ug/disk against solid tumor PO3; assay type: functional, Mus musculus; procedure, shortened: as §1
L1210 [12] = test: In vivo T/C (survival time treated/survival time control x 100) was determined against L1210 leukemia cells at 20 mg/Kg; assay type: functional, Mus musculus
Procedure, shortened: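 B6D2 F1 mice, at least five per group, were inoculated ip on day 0 with 10^5 viable L1210 cells (25 mL/kg). Compounds were dissolved in distilled water and given ip (25 mL/kg) on days 1–4. Deaths were checked daily, with necropsy to separate tumor from toxic death. T/C×100 was median survival of treated over controls. Mice surviving over 50 days counted as cured and were excluded from the median.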

[13] = Tested for cytotoxicity in the multiple tumor disk diffusion soft agar assay at the dose of 15 ug/disk against solid tumor C38; assay type: functional, Mus musculus; procedure, shortened: as §1
[14] = Tested for cytotoxicity in the multiple tumor disk diffusion soft agar assay at the dose of 15 ug/disk against solid tumor C38; range is 650-675; assay type: functional, Mus musculus; procedure, shortened: as §1
P388 [15] = test: In vivo T/C (survival time treated/survival time control x 100) was determined against P388 leukemia cells at 10 mg/Kg; assay type: functional, Mus musculus; procedure, shortened: as §2
L1210 [16] = test: Tested for cytotoxicity in the multiple tumor disk diffusion soft agar assay at the dose of 15 ug/disk against leukemia L1210; range is 300-375; assay type: functional, Mus musculus; procedure, shortened: as §1
[17] = Tested for cytotoxicity in the multiple tumor disk diffusion soft agar assay at the dose of 15 ug/disk against solid tumor PO3; range is 350-450; assay type: functional, Mus musculus; procedure, shortened: as §1
L1210 [18] = test: Tested for cytotoxicity in the multiple tumor disk diffusion soft agar assay at the dose of 15 ug/disk against leukemia L1210; range is 0-450; assay type: functional, Mus musculus; procedure, shortened: as §1
Mus musculus = test: In vivo total number of survivors was determined against P388 leukemia cells out of 5 mouse at 50 day; assay type: functional; procedure, shortened: as §2

CCN(CC)CCCNc1ncc(C)c2c1c1c3ccccc3ccc1n2C
Cytotoxicity [1]: 520 U | T/C x100 (P388 [2]): 124 | IC50 (P388 [3]): 0.1 µg/mL (≈ 0.267 µM) | Cytotoxicity (L1210 [4]): 450 U

Cc1cnc(NCCCN(C)C)c2c3ccc4c(O)cccc4c3n(C)c12
T/C x100 (P388 [5]): 135 | Cytotoxicity [6]: 900 U | Cytotoxicity (L1210 [7]): 675 U | IC50 (P388 [3]): 0.025 µg/mL (≈ 0.069 µM)

CCN(CC)CCCNc1[nH]cc(C)c2nc3c(ccc4cc(OC)ccc43)c1-2
Cytotoxicity [1]: 285 U | Cytotoxicity (L1210 [8]): 325 U | Cytotoxicity (L1210 [9]): 200 U | Cytotoxicity [10]: 200 U | T/C x100 (P388 [2]): 131 | IC50 (P388 [3]): 0.5 µg/mL (≈ 1.28 µM)

COc1ccc2c(ccc3[nH]c4c(C)cnc(NCCCN(C)C)c4c32)c1
Cytotoxicity [11]: 630 U and 300 U | T/C x100 (L1210 [12]): 127 | Cytotoxicity (L1210 [9]): 750 U and 350 U | Cytotoxicity [13]: 800 U and 450 U | IC50 (P388 [3]): 0.75 µg/mL (≈ 2.07 µM)

CCN(CC)CCCNc1ncc(C)c2c1c1c3ccc(O)cc3ccc1n2C
T/C x100 (L1210 [12]): 129 | T/C x100 (P388 [5]): 232 | Cytotoxicity (L1210 [9]): 450 U | Cytotoxicity [14]: 650 U | IC50 (P388 [3]): 0.025 µg/mL (≈ 0.064 µM)

CCN(CC)CCCNc1[nH]cc(C)c2nc3c(ccc4ccccc43)c1-2
Cytotoxicity [1]: 460 U | Cytotoxicity (L1210 [9]): 500 U | Cytotoxicity [10]: 200 U | T/C x100 (P388 [15]): 102 | IC50 (P388 [3]): 0.75 µg/mL (≈ 2.08 µM) | Cytotoxicity (L1210 [16]): 300 U

Cc1cnc(NCCCN(C)C)c2c3c4ccc(O)cc4ccc3n(C)c12
Cytotoxicity [17]: 350 U | Cytotoxicity (L1210 [18]): 0 U | T/C x100 (L1210 [12]): 127 | Cytotoxicity [1]: 750 U | Survivors (Mus musculus): 1 | T/C x100 (P388 [5]): 243 | Cytotoxicity (L1210 [9]): 350 U | IC50 (P388 [3]): 0.015 µg/mL (≈ 0.0414 µM)

CCN(CC)CCCNc1ncc(C)c2c1c1ccc3cc(O)ccc3c1n2C
Cytotoxicity [1]: 325 U | T/C x100 (P388 [5]): 124 | Cytotoxicity (L1210 [8]): 400 U | Cytotoxicity (L1210 [9]): 300 U | Cytotoxicity [10]: 350 U | IC50 (P388 [3]): 0.1 µg/mL (≈ 0.256 µM)
